Measured values from ChEMBL document CHEMBL4513216, “Probing the Open Global Health Chemical Diversity Library for Multistage-Active Starting Points for Next-Generation Antimalarials” (ACS Infect Dis, 2020).

Assay: Toxicity liver stage against HepG2, at 10uM
Assay type: cell-based
Design: test concentration 10 uM, cell line HepG2-A16-CD81EGFP
Conditions: human, HepG2-A16-CD81EGFP cells; read-out: INHIBITION
How it was run: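 Uninfected HepG2-A16-CD81EGFP cells, 3 × 10^3 per well, 1536-well, plated on prespotted compound at 10 μM final, parasite-free screening media added to match infected plates; puromycin 10 μM positive, DMSO 0.5% negative; run in parallel with 48 h PbLuc assay at 37 °C, 5% CO2; viability by CellTiter-Glo luminescence, normalized to controls.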

| SMILES | cytotoxicity at 10 µM |
| --- | --- |
| COc1cccc2c3c(c(=O)[nH]c12)CCC(C)(C)O3 | -1.43% |
| O=C(NCC(O)c1ccccc1)Nc1cccs1 (stereo not given) | 8.25% |
| O=c1ncn(-c2ccc(F)cc2)c2ncccc12 | 0.946% |
| Cc1nc2ccccc2c(=O)n1Cc1nnnn1C1CC1 | -13.8% |
| CC(C)N1CCN2C(=O)N(C3CCCCC3)C[C@H]2C1 | 1.2% |
| Cc1ccc(-c2noc([C@@H]3C[C@H](NC(=O)CC(C)(C)C)CN3C)n2)cc1 | 7.35% |
| CC[C@@H](C)[C@H](NC(=O)NC1CCS(=O)(=O)C1)C(=O)NCc1ccncc1 (stereo not given in full) | -2.56% |
| Cn1nnnc1SCC(=O)N1CCN(C(=O)C2CC2c2cccs2)CC1 (stereo not given) | 8.58% |
| O=C(CC1CCCCC1)N1CCOCC1CO (stereo not given) | -0.779% |
| CC(C)c1nnc(C2CCN(CC(=O)Nc3cccnc3)CC2)o1 | -5.92% |
| O=C(Nc1cnn(C2CCOCC2)c1)c1ccc2c(c1)OCO2 | 3.07% |
| Cc1ccsc1C(=O)N1CC2CC1(C(=O)NCc1ccco1)C2 | -6.43% |
| CC1c2ncc(COCC3CCOCC3)n2CCN1S(C)(=O)=O (stereo not given) | 3.11% |
| Cc1cccc(N2CC[C@@H]3[C@@H](CO[C@H]3CNS(C)(=O)=O)C2)n1 | 3.62% |
| CC(C)NC(=O)C1CN(C(=O)c2cccs2)CC12CCOCC2 (stereo not given) | -3.59% |
| c1ccc(-c2ncc3c(n2)C2(CCN(c4ncccn4)C2)COC3)cc1 (stereo not given) | 1.36% |
| Cn1cc(C2CC3(CCN(C(=O)c4cccs4)CC3)NC2=O)cn1 (stereo not given) | 1.27% |
| CC(C)Oc1ccccc1C1CC(=O)Nc2nc(N3CCOCC3)sc21 (stereo not given) | 14.3% |
| CNc1oc(-c2cc(S(=O)(=O)N3CCCC3)c(C)o2)nc1C#N | 5.08% |
| COc1cccc(C2CC(=O)Nc3c2cnn3C(C)(C)C)c1 (stereo not given) | -8.54% |
| COCCN1C(=O)CCC12CCN(C(=O)NC(C)C)CC2 | 4.45% |
| O=C(c1ccc[nH]1)N1C[C@H](OCc2cccnc2)[C@H]2COC[C@H]21 | -10.4% |
| CCS(=O)(=O)Nc1ccn(Cc2c(F)cccc2Cl)n1 | 7.77% |
| COc1cc(CC2CC(c3ccc4c(c3)OCO4)=NO2)cc2c1OCO2 (stereo not given) | 0.69% |
| O=C(CCc1ccccc1F)NC1CCCN(c2ccccn2)C1 (stereo not given) | 2.21% |
| c1ccc(Oc2nccnc2C2CCN(C3CCOCC3)CC2)cc1 | 4.38% |
| COCC(=O)N1CC(c2n[nH]cc2C)C1 | -2.76% |
| Cc1nccc(C2CCCN(C(=O)c3cncnc3)C2)n1 (stereo not given) | 4.1% |

| SMILES | cytotoxicity at 10 µM |
| --- | --- |
| CCOC(=O)c1n[nH]cc1-c1cncn1CCn1nc(C)c(Cl)c1C | -15.1% |
| NC(=O)CN1CCCC(c2nccnc2Oc2cccc(F)c2)C1 (stereo not given) | -17.1% |
| Cc1cccc(CC(=O)NC2CCN(C(=O)NC(C)(C)C)CC2)c1 | -10.4% |
| Cn1ccnc1CN1CCCN(C(=O)C2(C#N)CCCCC2)CC1 | -2.84% |
| CCC(C)(O)CNc1ccc(S(=O)(=O)C(F)F)cc1 (stereo not given) | 12.2% |
| COC(=O)c1ccc(NC(=O)NC2CCc3[nH]ncc3C2)cc1 (stereo not given) | -11.2% |
| CCC(CNS(=O)(=O)c1cccc(C(=O)OC)c1)N1CCCC1 (stereo not given) | -8.93% |
| CCOCCC(=O)Nc1cccc(Cl)c1C(N)=O | -8.59% |
| CCn1cc(C(=O)NCC(C)(CC)N2CCOCC2)c2ccccc21 (stereo not given) | 6.13% |
| NC(=O)CC1CCN(c2ncnc3cccc(F)c23)CC1 | 3.39% |
| CC(NC(=O)Nc1cccnc1N1CCOCC1)c1ccccc1 (stereo not given) | 2.83% |
| Cc1ccc(CNC(=O)NC2CCC(O)CC2)c(N2CCCC2)c1 (stereo not given) | -16.4% |
| O=C(NCc1ccnc(OCC2CC2)c1)C1Cc2ccccc2O1 (stereo not given) | -0.483% |
| CN1CCN(C(=O)c2cccn2C)c2ccccc2C1 | 7.28% |
| Cc1cc(F)cc2c(N3CCS(=O)(=O)CC3)c(C#N)cnc12 | -16.7% |
| CCc1nsc(N2CCN(C(=O)COc3ccccc3)CC2)n1 | -3.49% |
| O=C(NCc1ccccc1CN1CCCCCC1)Nc1nncs1 | 4.22% |
| CC1CCCCN1C(=O)Cn1cc(I)cn1 (stereo not given) | 0.687% |
| Cc1cccc(-c2noc(CN3CCC(c4ccn[nH]4)CC3)n2)c1 | 4.13% |
| Cc1cc(CN2CCc3cncnc3C2)on1 | 4.13% |
| CCNC(=O)C1CCN(Cn2nc(-c3ccccc3)oc2=O)CC1 | 11.5% |
| CC(C)NC(=O)c1nnn(-c2ccc(F)cc2)c1C1CC1 | 12.1% |
| Cc1ccnc(N2CCC(NCCOc3ccccc3)CC2)n1 | -1.21% |
| Cc1cnc(CN(Cc2ccc(C#N)cc2F)C2CCN(C)C2)o1 (stereo not given) | 0.172% |
| Cc1cc(NC(C)C(=O)NCc2ccccc2)nc(-c2ccncc2)n1 (stereo not given) | 0.563% |
| CS(=O)(=O)CCCOc1cccc(-n2cccn2)c1 | -9.22% |
| C1CCN(CCOC2CCNCC2)C1 | 6.59% |
